Measured values: ChEMBL document CHEMBL4184277, “Substitution of terminal amide with 1H-1,2,3-triazole: Identification of unexpected class of potent antibacterial agents” (2018)
≈ marks a conversion by molar mass, not a printed value. Calls of active or inactive are those of the source. No cut-off for these calls is given here.

Tests used:
Escherichia coli = assay: Antibacterial activity against Escherichia coli ATCC 25922 after 24 hrs by broth microdilution method; format: functional; conditions: ATCC 25922, 24 h
How it was run: (§1)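 Broth microdilution run to the standard NCCLS-recommended procedure, applied to all newly synthesized compounds, with a panel that included four Gram-positive strains.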

Staphylococcus aureus [1] = assay: Antibacterial activity against penicillin-resistant Staphylococcus aureus after 24 hrs by broth microdilution method; format: functional
Staphylococcus aureus [2] = assay: Antibacterial activity against methicillin-resistant Staphylococcus aureus ATCC 43300 after 24 hrs by broth microdilution method; format: functional; conditions: ATCC 43300, 24 h
Bacillus subtilis = assay: Antibacterial activity against Bacillus subtilis ATCC 9372 after 24 hrs by broth microdilution method; format: functional; conditions: ATCC 9372, 24 h; how it was run: as §1
Staphylococcus aureus [3] = assay: Antibacterial activity against Staphylococcus aureus ATCC 25923 after 24 hrs by broth microdilution method; format: functional; conditions: ATCC 25923, 24 h; how it was run: as §1
Klebsiella pneumoniae = assay: Antibacterial activity against Klebsiella pneumoniae ATCC 700603 after 24 hrs by broth microdilution method; format: functional; conditions: Klebsiella pneumoniae, 700603, 24 h; how it was run: as §1
[4] = target: T1, Cell division protein FtsZ (Bacillus subtilis) (UniProt A5Z1V5); assay: Inhibition of FtsZ in Bacillus subtilis ATCC 9372 assessed as filamentation
T1 sequence (whole entry): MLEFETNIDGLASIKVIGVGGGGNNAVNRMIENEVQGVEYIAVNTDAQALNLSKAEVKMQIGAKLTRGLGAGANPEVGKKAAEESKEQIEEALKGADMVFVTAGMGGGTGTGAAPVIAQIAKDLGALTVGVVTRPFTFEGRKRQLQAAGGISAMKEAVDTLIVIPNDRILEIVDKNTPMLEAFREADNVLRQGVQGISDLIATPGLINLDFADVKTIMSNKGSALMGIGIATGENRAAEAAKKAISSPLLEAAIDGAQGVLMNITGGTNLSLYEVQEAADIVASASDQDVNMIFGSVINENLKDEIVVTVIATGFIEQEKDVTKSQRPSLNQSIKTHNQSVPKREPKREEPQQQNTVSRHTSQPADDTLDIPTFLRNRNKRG

[5] = target: T2, Cell division protein FtsZ (Staphylococcus aureus) (UniProt P0A031); assay: Inhibition of FtsZ in Staphylococcus aureus assessed as ballooning
T2 sequence (whole entry): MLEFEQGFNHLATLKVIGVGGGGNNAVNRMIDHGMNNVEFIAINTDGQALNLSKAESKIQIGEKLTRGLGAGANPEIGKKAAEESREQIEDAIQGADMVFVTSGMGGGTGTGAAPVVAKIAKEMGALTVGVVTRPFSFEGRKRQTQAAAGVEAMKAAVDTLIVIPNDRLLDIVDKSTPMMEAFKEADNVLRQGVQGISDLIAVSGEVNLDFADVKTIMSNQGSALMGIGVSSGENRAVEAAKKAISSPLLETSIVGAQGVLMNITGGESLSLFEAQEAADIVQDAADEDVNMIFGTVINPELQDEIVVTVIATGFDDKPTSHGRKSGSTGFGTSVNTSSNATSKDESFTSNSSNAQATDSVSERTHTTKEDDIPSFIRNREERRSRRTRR

[6] = target: T1, Cell division protein FtsZ (Bacillus subtilis); assay: Inhibition of FtsZ in Bacillus subtilis ATCC 9372 assessed as filamentation at 1 ug/ml

Row | SMILES | MIC (Escherichia coli) | MIC (Staphylococcus aureus [1]) | MIC (Staphylococcus aureus [2]) | MIC (Bacillus subtilis) | MIC (Staphylococcus aureus [3]) | MIC (Klebsiella pneumoniae) | inhibition [4] | inhibition [5] | inhibition [6]
1 | Fc1ccc(OCc2nc3cc(Cl)cnc3s2)c(F)c1-c1c[nH]nn1 | > 64 µg/mL | > 64 µg/mL | > 64 µg/mL | > 64 µg/mL | > 64 µg/mL | > 64 µg/mL | – | – | –
2 | Cc1ccc(COc2ccc(F)c(-c3c[nH]nn3)c2F)cc1 | > 64 µg/mL | 32 µg/mL (≈ 106 µM) | 16 µg/mL (≈ 53.1 µM) | 32 µg/mL (≈ 106 µM) | 32 µg/mL (≈ 106 µM) | > 64 µg/mL | – | – | –
3 | Fc1ccc(OCc2nc(-c3ccc(Cl)cc3)c(Br)o2)c(F)c1-c1c[nH]nn1 | > 64 µg/mL | > 64 µg/mL | > 64 µg/mL | > 64 µg/mL | > 64 µg/mL | > 64 µg/mL | – | – | –
4 | CCCCC(CC)COc1ccc(-c2c[nH]nn2)cc1 (configuration not stated) | > 64 µg/mL | 4 µg/mL (≈ 14.6 µM) | 4 µg/mL (≈ 14.6 µM) | 2 µg/mL (≈ 7.32 µM) | 4 µg/mL (≈ 14.6 µM) | 4 µg/mL (≈ 14.6 µM) | inactive | Active | –
5 | Clc1ccc(COc2cccc(Cn3cncn3)c2)cc1 | > 64 µg/mL | > 64 µg/mL | > 64 µg/mL | > 64 µg/mL | > 64 µg/mL | 64 µg/mL (≈ 214 µM) | – | – | –
6 | CCCCC(CC)COc1cccc(-c2c[nH]nn2)c1 (racemic) | > 64 µg/mL | 4 µg/mL (≈ 14.6 µM) | 4 µg/mL (≈ 14.6 µM) | 2 µg/mL (≈ 7.32 µM) | 2 µg/mL (≈ 7.32 µM) | 4 µg/mL (≈ 14.6 µM) | – | Active | inactive
7 | NC(=O)c1c(F)ccc(OCc2nc(-c3ccc(Cl)cc3)c(Br)o2)c1F | – | – | 0.06 µg/mL (≈ 0.135 µM) | – | – | – | – | – | –
8 | Clc1cccc(COc2cccc(Cn3cncn3)c2)c1 | > 64 µg/mL | > 64 µg/mL | > 64 µg/mL | > 64 µg/mL | > 64 µg/mL | 64 µg/mL (≈ 214 µM) | – | – | –
9 | CCCCC(CC)COc1cccc(Cn2cnnn2)c1 (racemic) | > 64 µg/mL | > 64 µg/mL | > 64 µg/mL | > 64 µg/mL | > 64 µg/mL | 8 µg/mL (≈ 27.7 µM) | – | – | –
10 | O=[N+]([O-])c1ccc(COc2cccc(Cn3cncn3)c2)cc1 | > 64 µg/mL | > 64 µg/mL | > 64 µg/mL | > 64 µg/mL | > 64 µg/mL | > 64 µg/mL | – | – | –
11 | CCCCC(CC)COc1cccc(-c2nnco2)c1 (racemic) | > 64 µg/mL | – | – | 16 µg/mL (≈ 58.3 µM) | 32 µg/mL (≈ 117 µM) | 16 µg/mL (≈ 58.3 µM) | – | – | –
12 | NC(=O)c1c(F)ccc(OCc2nc3cc(Cl)cnc3s2)c1F | > 64 µg/mL | 0.5 µg/mL (≈ 1.41 µM) | 1 µg/mL (≈ 2.81 µM) | 0.25 µg/mL (≈ 0.703 µM) | 0.5 µg/mL (≈ 1.41 µM) | 0.25 µg/mL (≈ 0.703 µM) | – | – | –
13 | c1ccc(COc2cccc(-c3c[nH]nn3)c2)cc1 | > 64 µg/mL | > 64 µg/mL | > 64 µg/mL | > 64 µg/mL | > 64 µg/mL | 64 µg/mL (≈ 255 µM) | – | – | –
14 | CCCCC(CC)COc1ccc(F)c(-c2c[nH]nn2)c1F (racemic) | > 64 µg/mL | 8 µg/mL (≈ 25.9 µM) | 4 µg/mL (≈ 12.9 µM) | 4 µg/mL (≈ 12.9 µM) | 8 µg/mL (≈ 25.9 µM) | 8 µg/mL (≈ 25.9 µM) | – | – | –
15 | Cc1ccc(COc2cccc(-c3c[nH]nn3)c2)cc1 | > 64 µg/mL | > 64 µg/mL | > 64 µg/mL | > 64 µg/mL | 32 µg/mL (≈ 121 µM) | > 64 µg/mL | – | – | –
16 | CCCCC(CC)COc1cccc(-c2cn(C)nn2)c1 (configuration not stated) | > 64 µg/mL | > 64 µg/mL | 32 µg/mL (≈ 111 µM) | 32 µg/mL (≈ 111 µM) | 64 µg/mL (≈ 223 µM) | 4 µg/mL (≈ 13.9 µM) | – | – | –
17 | CCCCC(CC)COc1cccc(-c2ncno2)c1 (racemic) | > 64 µg/mL | > 64 µg/mL | > 64 µg/mL | > 64 µg/mL | > 64 µg/mL | > 64 µg/mL | – | – | –
18 | Fc1ccc(OCc2ccc(Cl)cc2)c(F)c1-c1c[nH]nn1 | > 64 µg/mL | > 64 µg/mL | > 64 µg/mL | > 64 µg/mL | > 64 µg/mL | > 64 µg/mL | – | – | –
19 | Cc1cccc(COc2ccc(F)c(-c3c[nH]nn3)c2F)c1 | > 64 µg/mL | 32 µg/mL (≈ 106 µM) | 16 µg/mL (≈ 53.1 µM) | 32 µg/mL (≈ 106 µM) | 32 µg/mL (≈ 106 µM) | 64 µg/mL (≈ 212 µM) | – | – | –
20 | Clc1ccc(COc2cccc(-c3c[nH]nn3)c2)cc1 | > 64 µg/mL | > 64 µg/mL | > 64 µg/mL | > 64 µg/mL | > 64 µg/mL | > 64 µg/mL | – | – | –
